Experimental data taken from ChEMBL document CHEMBL3085725, “Design, synthesis and molecular modelling studies of novel 3-acetamido-4-methyl benzoic acid derivatives as inhibitors of protein tyrosine phosphatase 1B” (Eur J Med Chem, 2013).

Experiments:
[1] = target: T1, Tyrosine-protein phosphatase non-receptor type 1 (Homo sapiens) (UniProt P18031); assay: Inhibition of recombinant human PTP1B at 10 uM by malachite green assay relative to control
T1 sequence (whole entry): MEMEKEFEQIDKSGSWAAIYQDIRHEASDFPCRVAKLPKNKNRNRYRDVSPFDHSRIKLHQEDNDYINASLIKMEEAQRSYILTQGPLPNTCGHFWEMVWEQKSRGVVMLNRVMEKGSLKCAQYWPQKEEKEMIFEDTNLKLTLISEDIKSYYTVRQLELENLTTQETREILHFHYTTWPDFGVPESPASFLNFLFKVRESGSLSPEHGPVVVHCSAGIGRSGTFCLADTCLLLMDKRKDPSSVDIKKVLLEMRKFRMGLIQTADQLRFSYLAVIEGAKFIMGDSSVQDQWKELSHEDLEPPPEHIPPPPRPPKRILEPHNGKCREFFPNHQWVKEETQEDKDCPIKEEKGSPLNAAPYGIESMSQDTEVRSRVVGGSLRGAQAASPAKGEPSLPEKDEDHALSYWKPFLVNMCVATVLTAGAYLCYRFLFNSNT
In short: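 Human recombinant PTP1B incubated with test compound at 10 µM; DMSO as control. Colorimetric, non-radioactive assay detecting free phosphate released, read with Biomol red phosphate reagent (malachite green basis). Percent inhibition is calculated against control activity without inhibitor, taken as 100%, from three independent sets of experiments.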

[2] = target: T2, Tyrosine-protein phosphatase non-receptor type 1 (Homo sapiens, UniProt P18031); assay: Inhibition of recombinant human PTP1B by malachite green assay
T2 sequence (P18031 whole entry): T1 sequence (whole entry)
In short: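 Human recombinant PTP1B; compounds giving around 50% inhibition at 10 µM are retested at six concentrations. Free phosphate released is detected colorimetrically with Biomol red (malachite green).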

[3] = organism: Danio rerio; assay: Toxicity in zebra fish embryo assessed as death at 10 uM after 24 to 72 hrs by visible light microscopy; type: organism-based; details: zebrafish, in vivo
In short: (§1)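 Wild-type Indian zebrafish strain kept at 28 °C, 14:10 h light/dark. Embryos from natural mating raised 24 h in E3 medium, dechorionated at 24 hpf with 500 µg/ml Pronase K for 10 min. Six embryos per well exposed to compound at 10 µM final in 0.1% DMSO for 24, 48 and 72 h. Controls received 0.1% DMSO. Embryos scored under visible light microscopy at intervals.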

[4] = organism: Danio rerio; assay: Toxicity in zebra fish embryo assessed as deformation at 10 uM after 24 to 72 hrs by visible light microscopy; type: organism-based; details: zebrafish, in vivo; in short: as §1
[5] = organism: Danio rerio; assay: Toxicity in zebra fish embryo assessed as developmental delay at 10 uM after 24 to 72 hrs by visible light microscopy; type: organism-based; details: zebrafish, in vivo; in short: as §1
[6] = test system: Danio rerio; assay: Toxicity in zebra fish embryo assessed as oedema at 10 uM after 24 to 72 hrs by visible light microscopy; type: organism-based; details: zebrafish, in vivo; in short: as §1

Compound	inhibition [1]	IC50 [2]	further results
Cc1ccc(C(=O)O)cc1NC(=O)CSc1nnc(-c2cccc(Cl)c2Cl)o1	29.9%		
Cc1ccc(C(=O)O)cc1NC(=O)CSc1nc2ccccc2[nH]1	47.8%	15.2 µM	
Cc1ccc(C(=O)O)cc1NC(=O)CSc1nc2ccccc2o1	32.8%		
COc1cc(-c2nnc(SCC(=O)Nc3cc(C(=O)O)ccc3C)o2)cc(OC)c1OC	50.7%	9.7 µM	
Cc1ccc(C(=O)O)cc1NC(=O)CSc1nnc(-c2ccc(O)cc2)o1	47%	10.3 µM	
Cc1ccc(C(=O)O)cc1NC(=O)CSc1nc2cc([N+](=O)[O-])ccc2[nH]1	26.9%		
COc1ccc2[nH]c(SCC(=O)Nc3cc(C(=O)O)ccc3C)nc2c1	57.5%	8.2 µM	Activity [3]: Non-toxic; Activity [4]: Non-toxic; Activity [5]: Non-toxic; Activity [6]: Non-toxic
Cc1ccc(C(=O)O)cc1NC(=O)CSc1nnc(-c2ccc(Cl)cc2Cl)o1	43.3%		

Continued, in another order:

inhibition [1]	IC50 [2]	Compound	further results
57.5%	8.5 µM	Cc1ccc(C(=O)O)cc1NC(=O)CSc1nc2ccccc2s1	
27.5%		Cc1ccc(C(=O)O)cc1NC(=O)CSc1nnc(-c2ccccc2Cl)o1	
51.5%	8.9 µM	Cc1ccc(-c2nnc(SCC(=O)Nc3cc(C(=O)O)ccc3C)o2)cc1	
38.8%		Cc1ccc(C(=O)O)cc1NC(=O)CSc1nnc(-c2ccccc2O)o1	
